# The list is not random: actives were taken first. Their share in the collection is about 1.8%.
# CAL PDZ FP-1: CAL PDZ (human) peptide binding inhibition | Q9HD26 | purified CAL PDZ, TMR-peptide fluorescence polarization, 1 h | inhibition, % at 24.9 µM | 300,000 compounds, 0.92% hits | AID 602252;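 active = mean inhibition of at least 30% with at least half of replicates also reaching 30%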;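 also: 0% = DMSO neutral control and 100% = excess unlabeled competitor peptide PRC23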
# ARNT-TACC3 inh: disrupts binding between human ARNT and TACC3. Q9Y6A5. AlphaScreen His-ARNT PAS-B/GST-TACC3 binding, luminescence; TACC3 fragment carries E629A point mutation. inhibition, % at 9.99 µM. 390,000 compounds, 0.66% hits;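 active = mean inhibition of replicates at least 50% and at least half of replicates each reaching 50%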;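 also: 0% = complete ARNT plus TACC3 wells and 100% = ARNT alone without TACC3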
# Tn7 DDE FP: DD(E)-Tn7 binding inhibition, primary FP screen. inhibition, % at 8.3 µM. AID 720508. 370,000 compounds, 0.13% hits. P02675. FP displacement of FITC-Tn7 peptide from fibrin DD(E); 0% = median of compound wells per plate;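 active = inhibition above the mean of compounds falling within the control limits plus 3 SD of them, cut at about 14% in these data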;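 also: 0% = plate median of compound wells and 100% = 10 µM Aha-Tn7 peptide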
#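 Also added: labelled Tn7 tracer, 0.1 µM; Assay system: human fibrin DD(E) protein; Amount: 2 µM fibrin DD(E); Schedule: 10 min compound pre-incubation, 3 h probe incubation at room temperature; Repeats: one replicate per compound; Read-out basis: percent inhibition; Measured by: fluorescence polarization of the labelled Tn7 tracer.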
# GRK2 aptamer HTS: inhibitors of human GRK2 displacing RNA aptamer; bead flow cytometry, FAM-aptamer displacement from GRK2; 330,000 compounds, 0.59% hits; inhibition of aptamer binding, % at 10 µM; P25098;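 active = inhibition of aptamer binding above 40%, roughly 3 SD of noise, on plates passing a quality check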;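 also: median bead fluorescence of bound FAM aptamer so fluorescent compounds give negative values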
# Target sequence (P25098 whole entry, looked up): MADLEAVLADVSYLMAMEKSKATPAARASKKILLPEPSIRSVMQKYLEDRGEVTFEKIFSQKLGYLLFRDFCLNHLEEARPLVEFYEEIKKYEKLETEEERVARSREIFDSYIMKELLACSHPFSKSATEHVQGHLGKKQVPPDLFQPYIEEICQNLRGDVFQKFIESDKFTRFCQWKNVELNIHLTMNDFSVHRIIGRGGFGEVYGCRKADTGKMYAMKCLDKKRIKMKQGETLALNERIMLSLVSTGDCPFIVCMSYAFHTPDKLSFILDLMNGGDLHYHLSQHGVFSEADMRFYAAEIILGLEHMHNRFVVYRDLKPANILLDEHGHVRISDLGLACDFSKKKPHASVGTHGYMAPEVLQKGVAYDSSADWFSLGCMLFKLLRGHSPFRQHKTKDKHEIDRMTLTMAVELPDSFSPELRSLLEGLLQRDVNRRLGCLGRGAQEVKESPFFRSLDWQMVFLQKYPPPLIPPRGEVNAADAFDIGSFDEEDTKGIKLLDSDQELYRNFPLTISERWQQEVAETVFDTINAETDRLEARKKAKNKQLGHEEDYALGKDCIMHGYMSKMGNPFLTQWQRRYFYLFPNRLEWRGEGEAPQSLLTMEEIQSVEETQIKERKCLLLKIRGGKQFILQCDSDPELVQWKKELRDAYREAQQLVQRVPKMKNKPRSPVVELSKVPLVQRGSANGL
# CAL PDZ FP-2: human CAL PDZ-peptide interaction inhibition | inhibition, % at 20 µM | purified CAL PDZ, TMR-peptide fluorescence polarization, 1 h | 330,000 compounds, 0.02% hits;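 active = highest replicate inhibition of at least 40%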;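 also: plate controls were DMSO neutral control wells for no effect and unlabeled competitor peptide control wells for full effect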
#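 Control set: unlabelled peptide and DMSO controls / Material: purified CerCALP PDZ construct / Timing: 1 h incubation at room temperature before polarization reading / Doses: 20 µM, one dose / Detection: fluorescence polarization (mP)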
# DDE Tn6 FP inh: DD(E)-Tn6 binding inhibition, primary FP screen; Fibrin DD(E) TRITC-Tn6 fluorescence polarization displacement; P02675; 370,000 compounds, 0.21% hits; inhibition, % at 8.3 µM;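 active = inhibition above a per-campaign cutoff: mean of compounds within control limits plus 3 SD, cut at about 15% in these data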;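 also: 0% = median of all compound wells on the plate and 100% = blocking peptide control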
# * = called active by the depositor; . = no result shown.
SMILES,CAL PDZ FP-1,ARNT-TACC3 inh,Tn7 DDE FP,GRK2 aptamer HTS,CAL PDZ FP-2,DDE Tn6 FP inh
Nc1ncnc(Sc2ccc(Cl)cc2)c1[N+](=O)[O-],1,49*,4,0,0,6
COc1ccc(S(=O)(=O)N2CCCCCC2)cc1C(=O)N(C)CC(=O)Nc1cc(C)ccc1C,-6,-9,6,1,-2,-3
CC1=C(C(=O)N(C(C)C)C(C)C)CC(CC(=O)NC(c2ccccc2)c2ccccc2)C(=O)N1Cc1ccc(C(C)(C)C)cc1 (stereo not given),.,.,9,.,.,2
O=C1CCC(=O)N1OCCCCOc1ccccc1,2,-4,3,42*,-2,4
O=C(CNC(=O)c1ccncc1)N/N=C/c1cc(Br)ccc1O,-1,46*,3,13,-2,-6
COc1cc(/C=C/C(=O)OCC(=O)c2ccc[nH]2)cc(OC)c1OC,40*,-5,-1,1,0,6
O=C(Nc1nnc(-c2ccccn2)o1)c1cccc(Br)c1,-3,29,1,0,1,3
O=C(NCCc1cnc[nH]1)Nc1cccc(C(F)(F)F)c1,.,49*,-6,0,-1,3
CNC[C@H]1Oc2c(NC(=O)c3cc(C)nn3C)cccc2C(=O)N([C@H](C)CO)C[C@@H]1C,.,-8,.,.,.,.
CC(=NNC(=S)N1CCCCC1)c1ccccn1,.,.,2,.,.,2
CCN(CC)CCCN1C(=O)C(O)=C(C(=O)c2ccco2)C1c1ccc(OC(C)C)cc1 (stereo not given),88*,-1,8,0,-2,1
CCOC(=O)c1cnc(-n2nc(C)cc2C)nc1NC,-4,48*,2,0,-2,1
COc1ccc(/C=C(\NC(=O)c2ccc(C)cc2)C(=O)NCCCn2ccnc2)cc1OC,-3,54*,5,0,-1,8
COc1cc(C(=O)N2CCN(S(=O)(=O)c3cccs3)CC2)cc(OC)c1C,58*,-2,3,0,-1,2
NC(=S)N/N=C/c1ccccc1OC(=O)c1cc2ccccc2oc1=O,-7,51*,-4,2,-2,6
C[C@H](CO)N1C[C@H](C)[C@@H](CN(C)S(=O)(=O)c2cn(C)cn2)Oc2ccc(NS(=O)(=O)c3ccc(F)cc3)cc2CC1=O,.,-12,.,.,.,.
COc1ccc(C#Cc2c(-c3ccccc3OC)oc3ccccc23)cc1,.,.,-3,.,.,-5
CCCCCCC12C(=Cc3cc4c(cc31)OCCO4)c1cc(OC)c(OC)cc1C(CC(=O)NCc1ccccc1)N2C(=O)OC (stereo not given),.,.,-6,.,.,-5
N#C[C@@H]1[C@H](c2ccc(C3=CCCCC3)cc2)[C@@H](CO)N1C(=O)c1ccccn1,.,26,.,.,.,.
COCC(=O)N1C[C@@H](C)[C@@H](OC)CN(C)C(=O)c2ccc(NC(=O)c3ccc(OC)cc3)cc2OC[C@@H]1C,.,-10,.,.,.,.
C/C(CC(=O)Nc1ccc2c(c1)OCCO2)=N\NC(=O)COc1ccc(Cl)c(C)c1,47*,1,3,0,-2,1
CCCCCCCCCC(=O)O,8,.,0,1,-3,-2
COc1cc(C(=O)OCC(=O)Nc2nnc(-c3ccccc3)o2)cc(OC)c1OC,-2,47*,4,1,-1,-6
Cc1ccccc1C(=O)N1CCC(C(=O)Nc2ccc(C(C)C)cc2)CC1,-5,3,1,8,-3,-2
CN1CC(c2ccccc2)Oc2ccccc2C1=S (stereo not given),67*,5,-3,0,0,8
SMILES,CAL PDZ FP-1,ARNT-TACC3 inh,Tn7 DDE FP,GRK2 aptamer HTS,CAL PDZ FP-2,DDE Tn6 FP inh
O=S(=O)(c1ccccc1)N1N=C(c2ccccc2)CC1c1ccccc1 (stereo not given),45*,-2,-5,5,-1,0
O=C(N[C@H]1CC[C@@H](CCNS(=O)(=O)c2ccccc2)O[C@@H]1CO)c1cccc(F)c1,.,6,.,.,.,.
COc1cccc(C(=O)NCC2(c3ccccc3)CCCC2)c1OC,.,-4,0,2,0,-1
O=C(c1cccs1)N1CCN(S(=O)(=O)c2cccs2)CC1,6,-2,-14,0,-2,8
C[C@H](CO)N1C[C@H](C)[C@@H](CN(C)S(=O)(=O)c2ccccc2)Oc2ccc(NS(=O)(=O)c3ccc(Cl)cc3)cc2CC1=O,.,-2,.,.,.,.
NC(=O)N/N=C/c1ccccc1OC(=O)c1cc2ccccc2oc1=O,-12,-2,-1,4,-1,-1
COc1ccc(CNC(=O)CCN2C(=S)NC(C)(C)CC2C)cc1 (stereo not given),65*,-3,-4,0,-2,3
Cc1noc(C)c1S(=O)(=O)Nc1ccc2c(c1)C(=O)N([C@H](C)CO)C[C@H](C)[C@H](CN(C)C(=O)CCC(F)(F)F)OCCCC[C@@H](C)O2,.,-2,.,.,.,.
C/C(=N\OCc1ccc(C#N)cc1)c1cc2ccccc2o1,4,11,1,1,1,12
COc1ccc(CN(C)C[C@@H]2OCCCC[C@@H](C)Oc3ccc(NS(C)(=O)=O)cc3C(=O)N([C@H](C)CO)C[C@@H]2C)cc1,.,-1,.,.,.,.
CN(C)c1cccc(C(=O)NNC(=O)/C=C/c2cccs2)c1,77*,-1,0,11,1,2
COc1ccc(C(=O)C2CCN(C(=O)c3ccc(OC)cc3)CC2)cc1,74*,0,5,0,3,1
COCC(=O)N1[C@@H](CO)[C@@H]2c3ccccc3N(C(=O)c3ccccc3)C[C@@H]21,.,3,.,.,.,.
CCn1c(SCC(=O)N2CCc3ccccc3C2)nc2c1c(=O)n(C)c(=O)n2C,13,3,-2,3,.,7
CCCS(=O)(=O)NC(=O)C1(C)CCCN(C(=O)c2cccnc2Oc2ccccc2)C1 (stereo not given),.,.,4,.,.,6
CCc1cccc(NC(=O)CCNS(=O)(=O)c2ccc3[nH]c(=O)oc3c2)c1,40*,1,-6,3,-1,-2
O=C(Nc1nnc(-c2ccc(Cl)cc2)o1)c1ccc(N2C(=O)CCC2=O)cc1,0,-23,3,4,0,-2
Cc1cc(C)nc(Nc2n[nH]c(-c3ccccc3Cl)n2)n1,38*,-1,1,0,0,3
COc1ccc(S(=O)(=O)N(C(C)=O)c2ccc3oc(=O)sc3c2)cc1,89*,-12,6,0,0,0
CCOc1ccccc1Nc1nc(N)nc(CSc2nccc(C)n2)n1,-7,3,-1,1,.,-2
